Data reported in ChEMBL document CHEMBL1125014, “Synthesis and structure-activity relationships of new 9-N-alkyl derivatives of 9(S)-erythromycylamine” (1990).

Key:
[1] = species on record: Rattus norvegicus; assay: Fluid concentration in liver tissue was determined in rats at 4 h; assay type: functional
In short: (§1)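 Rats dosed by gavage at 20 mg/kg; lung, liver, kidney, urine and serum sampled at 0.5, 1, 2, 4 and 6 h after dosing. Antibiotic measured by microbiological assay with Micrococcus luteus seeded in Antibiotic Medium 1. Zone sizes were read against the standard curve for the same compound. Each value is the average of three rats per time point.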

[2] = species on record: Rattus norvegicus; assay: Fluid concentration in urine tissue was determined in rats at 1 h; assay type: functional; in short: as §1
[3] = species on record: Rattus norvegicus; assay: Fluid concentration in liver tissue was determined in rats at 2 h; assay type: functional; in short: as §1
[4] = system: Mus musculus; assay: Plasma concentration in mice was determined by oral administration, 20 mg/kg at 40 min; assay type: functional, organism-based; design: dose 20 mg/kg
In short: (§2)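 Mice given 20 mg/kg orally or subcutaneously; peripheral plasma sampled at 5, 20 and 40 min and at 1, 2 and 4 h after dosing. Microbiological assay used Micrococcus luteus seeded in Antibiotic Medium 1, with zone sizes converted by the compound's own standard curve. Each value is the average of five mice per time point.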

[5] = system: Mus musculus; assay: Plasma concentration in mice was determined by oral administration, 20 mg/kg at 20 min; assay type: functional, organism-based; design: dose 20 mg/kg; in short: as §2
[6] = species on record: Rattus norvegicus
[7] = species on record: Rattus norvegicus; remark: listed apart in the source
[8] = species on record: Rattus norvegicus; assay: Fluid concentration in liver tissue was determined in rats at 6 hr; assay type: functional; in short: as §1
[9] = species on record: Mus musculus

Row | SMILES | Activity [1] [µg/mL] | Activity [2] [µg/mL] | Activity [3] [µg/mL] | Plasma concentration [4] [µg/mL] | Plasma concentration [5] [µg/mL] | Plasma concentration [6] [µg/mL] | Plasma concentration [7] [µg/mL] | Activity [8] [µg/mL] | Plasma concentration [9] [µg/mL]
1 | CCCN[C@@H]1[C@H](C)[C@@H](O)[C@](C)(O)[C@@H](CC)OC(=O)[C@H](C)[C@@H](OC2CC(C)(OC)C(O)C(C)O2)[C@H](C)[C@@H](OC2OC(C)CC(N(C)C)C2O)[C@](C)(O)C[C@H]1C (some centres undefined) | 3.06 | 3.78 | 2.99 | 0.036 | 0.01 |  |  |  | 
2 | CC[C@H]1OC(=O)[C@H](C)[C@@H](O[C@H]2C[C@@](C)(OC)[C@@H](O)[C@H](C)O2)[C@H](C)[C@@H](O[C@@H]2O[C@H](C)C[C@H](N(C)C)[C@H]2O)[C@](C)(O)C[C@@H](C)C(=O)[C@H](C)[C@@H](O)[C@]1(C)O [ERYTHROMYCIN] |  |  |  |  |  | 0 | 1.21 | 0 | 0
